Measurements reported in ChEMBL document CHEMBL3580634, “Discovery of a high affinity and selective pyridine analog as a potential positron emission tomography imaging agent for cannabinoid type 2 receptor” (J Med Chem, 2015).

Experiments:
Cannabinoid receptor 2 [1] = molecular target: T1, Cannabinoid receptor 2 (Homo sapiens, UniProt P34972); test: Activity at human CB2 receptor expressed in CHO cells assessed as cAMP accumulation incubated for 30 mins by time-resolved FRET assay; assay type: functional, cell-based
Procedure, shortened: (§1)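 CHO cells expressing human CB1 or CB2 were seeded 1 day before in DMEM/HT supplement/10% FCS. Medium was replaced with Krebs Ringer bicarbonate buffer containing 1 mM IBMX, 30 min at 30 °C, then compound added for 30 min at 30 °C. cAMP was read by time-resolved FRET (cAMP-Nano-TRF kit) against a standard curve from 10 μM to 0.13 nM. Ten concentrations in triplicate, single experiment.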

Cannabinoid receptor 1 = Cannabinoid receptor 1 (Homo sapiens, UniProt P21554); test: Activity at human CB1 receptor expressed in CHO cells assessed as cAMP accumulation incubated for 30 mins by time-resolved FRET assay; assay type: functional, cell-based; procedure, shortened: as §1
Cannabinoid receptor 2 [2] = molecular target: T1, Cannabinoid receptor 2; test: Displacement of [3H]CP-55,940 from human CB2 receptor expressed in CHO cell membranes
Procedure, shortened: (§2)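 Membranes from CHO cells expressing human or murine CB2 were incubated with [3H]CP-55,940 in 50 mM Tris, 5 mM MgCl2, 2.5 mM EGTA, 0.1% fatty-acid-free BSA, pH 7.4, 1 h at 30 °C with shaking. Reaction stopped by filtration through PEI-coated GF/B. Ki from nonlinear regression using saturation-derived Kd. Ten concentrations in triplicate.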

Cannabinoid receptor 2 [3] = molecular target: Cannabinoid receptor 2 (Mus musculus, UniProt P47936); test: Displacement of [3H]CP-55,940 from mouse CB2 receptor expressed in CHO cell membranes; procedure, shortened: as §2
[4] = Lipophilicity, log D of the compound in n-octanol/phosphate buffer pH 7.4 by shake flask method; assay type: physicochemical
Brain [5] = test: Biodistribution in Wistar rat brain at 48 MBq, iv measured after 20 mins by radio-TLC method; assay type: ADME, organism-based; settings: in vivo
Spleen [6] = test: Biodistribution in Wistar rat spleen at 11 to 18 MBq, iv measured after 10 mins by PET/CT imaging method; assay type: ADME, organism-based; settings: in vivo
Procedure, shortened: (§3)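 Isoflurane-anaesthetized male Wistar rats received 11–18 MBq (0.06–0.09 nmol) tracer via tail vein. Dynamic PET ran 60 min from injection, then CT. For displacement, 1.5 mg/kg blocker was given iv 10 min after tracer; 2 rats per condition. Temperature held at 37 °C. Reconstruction by 2D-OSEM without attenuation correction. Uptake given as SUV.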

Plasma = test: Stability in human plasma assessed as compound degradation at 4 MBq at 37 degC […] by radio-TLC method; assay type: ADME, cell-free; settings: 40 min
[7] = Lipophilicity, log D of the radio-labeled compound in n-octanol/phosphate buffer pH 7.4 by shake flask method; assay type: physicochemical
Procedure, shortened: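 Formulated radiotracer (8 MBq) was added to n-octanol and phosphate buffer pH 7.4, each presaturated with the other, shaken 15 min and centrifuged 5000g 5 min. Radioactivity in both phases was gamma-counted and D taken as their ratio; n = 5.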

Brain [8] = test: Biodistribution in Wistar rat brain at 6 to 10 MBq, iv measured after 15 mins by gamma counting method; assay type: ADME, organism-based; settings: in vivo, 0.25 h
Procedure, shortened: (§4)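 Male Wistar rats (5 weeks old) received 6–10 MBq (0.03–0.05 nmol) tracer via tail vein. For blocking, 1.5 mg/kg blocker was given iv shortly before the tracer (n = 3). Rats were decapitated under isoflurane at 15 min pi. Organs were weighed and gamma-counted, expressed as normalized %ID/g tissue (per 1 kg body weight). One baseline animal was excluded for paravenous injection.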

Spleen [9] = test: Biodistribution in mouse spleen at 0.2 nM incubated for 15 mins by autoradiography; assay type: ADME; settings: 0.25 h, 0.0002 µM
Procedure, shortened: (§5)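 Mouse or rat spleen cryosections (20 μm) were thawed on ice and preconditioned in 50 mM Tris/HCl, 5% BSA, pH 7.4, then incubated 15 min at rt with 0.2 nM radioligand, alone or with 5 μM blocker. Washed in Tris/HCl with 1% BSA and 5% EtOH (2 × 2 min) and water on ice, then exposed 30 min to phosphor imager plates.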

Spleen [10] = test: Biodistribution in Wistar rat spleen at 11 to 18 MBq, iv treated with 1.5 mg/kg CB2 ligand GW405833 injected 10 mins after compound dosing by PET/CT imaging method; assay type: ADME, organism-based; settings: in vivo; procedure, shortened: as §3
[11] = Stability in rat plasma assessed as intact compound remaining at 4 MBq at 37 degC incubated for 5 to 20 mins by radio-TLC method; assay type: ADME, cell-free; settings: read-out: Stability
Procedure, shortened: (§6)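 Mouse, rat or human plasma was incubated with formulated radiotracer (4 MBq) at 37 °C with shaking. Aliquots taken at 5, 10, 15 and 20 min were quenched with ice-cold acetonitrile and centrifuged. Supernatant was analysed by radio-TLC in hexane/EtOAc (1:1).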

Spleen [12] = test: Biodistribution in mouse spleen at 0.2 nM incubated for 15 mins in presence of 5 uM CB2 ligand GW405833 by autoradiography; assay type: ADME; settings: 0.25 h, 0.0002 µM; procedure, shortened: as §5
[13] = Drug metabolism in Wistar rat urine assessed as hydrophilic radio-metabolites level at 48 MBq, iv measured after 5 to 20 mins by radio-TLC method; assay type: ADME, organism-based; settings: in vivo
Procedure, shortened: (§7)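 After iv tracer, rat plasma was taken at 5, 10 and 20 min. Urine and brain were collected at 20 min sacrifice. Plasma was separated at 5000g, 5 min, 4 °C. Proteins in plasma, urine and PBS brain homogenate were precipitated with cold acetonitrile and centrifuged. Supernatants were run by radio-TLC in hexane/EtOAc (1:1), reported as % of total activity.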

[14] = Biodistribution in Wistar rat plasma assessed as intact parent tracer level at 48 MBq, iv measured after 20 mins by radio-TLC method; assay type: ADME, organism-based; settings: read-out: Drug uptake; procedure, shortened: as §7
Spleen [15] = test: Biodistribution in Wistar rat spleen at 6 to 10 MBq, iv treated with 1.5 mg/kg CB2 ligand GW405833 injected 1 mins after compound dosing by gamma counting method; assay type: ADME, organism-based; settings: in vivo
Brain [16] = test: Biodistribution in brain of mouse model of LPS-induced neuroinflammation at 10 to 27 MBq, iv treated with 10 mg/kg LPS 5 days before PET scan by PET imaging method; assay type: ADME, organism-based; settings: in vivo, 120 h
Procedure, shortened: (§8)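 Male CD-1 mice got 10 mg/kg LPS (E. coli O111:B4) or saline ip 5 days before PET. Under isoflurane, 10–27 MBq tracer was injected via tail vein, with 60 min PET then CT. For blocking, 2.0 mg/kg blocker or vehicle was given sc 30 min before tracer. Whole-brain ROI was taken on an MRI T2 template, expressed as SUV; n = 2 per condition.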

Small intestine = test: Biodistribution in Wistar rat small intestine at 6 to 10 MBq, iv measured after 15 mins by gamma counting method; assay type: ADME, organism-based; settings: in vivo, 0.25 h; procedure, shortened: as §4
Spleen [17] = test: Biodistribution in Wistar rat spleen at 11 to 18 MBq, iv measured during first 10 mins by PET/CT imaging method; assay type: ADME, organism-based; settings: in vivo; procedure, shortened: as §3
[18] = Biodistribution in Wistar rat plasma assessed as intact parent tracer level at 48 MBq, iv measured after 5 mins by radio-TLC method; assay type: ADME, organism-based; settings: read-out: Drug uptake; procedure, shortened: as §7
Spleen [19] = test: Biodistribution in rat spleen at 0.2 nM incubated for 15 mins in presence of 5 uM CB2 ligand GW405833 by autoradiography; assay type: ADME; settings: 0.25 h, 0.0002 µM; procedure, shortened: as §5
Spleen [20] = test: Biodistribution in Wistar rat spleen at 11 to 18 MBq, iv treated with 1.5 mg/kg CB2 ligand GW405833 injected 10 mins after compound dosing and measured 15 mins after GW405833 dosing by PET/CT imaging method; assay type: ADME, organism-based; settings: in vivo, 0.25 h; procedure, shortened: as §3
[21] = Biodistribution in Wistar rat plasma assessed as intact parent tracer level at 48 MBq, iv measured after 10 mins by radio-TLC method; assay type: ADME, organism-based; settings: read-out: Drug uptake; procedure, shortened: as §7
Liver = test: Biodistribution in Wistar rat liver at 6 to 10 MBq, iv measured after 15 mins by gamma counting method; assay type: ADME, organism-based; settings: in vivo, 0.25 h; procedure, shortened: as §4
Brain [22] = test: Biodistribution in brain of mouse model of LPS-induced neuroinflammation at 10 to 27 MBq, iv treated with 2 mg/kg CB2 ligand GW405833 injected 30 mins before PECT acquisition by PET imaging method; assay type: ADME, organism-based; settings: in vivo, 0.5 h; procedure, shortened: as §8
[23] = Stability in mouse plasma assessed as intact compound remaining at 4 MBq at 37 degC incubated for 5 to 20 mins by radio-TLC method; assay type: ADME, cell-free; settings: read-out: Stability; procedure, shortened: as §6
Spleen [24] = test: Biodistribution in rat spleen at 0.2 nM incubated for 15 mins by autoradiography; assay type: ADME; settings: 0.25 h, 0.0002 µM; procedure, shortened: as §5

Chain of Cannabinoid receptor 2 (Mus musculus, UniProt P47936) (P47936 whole entry): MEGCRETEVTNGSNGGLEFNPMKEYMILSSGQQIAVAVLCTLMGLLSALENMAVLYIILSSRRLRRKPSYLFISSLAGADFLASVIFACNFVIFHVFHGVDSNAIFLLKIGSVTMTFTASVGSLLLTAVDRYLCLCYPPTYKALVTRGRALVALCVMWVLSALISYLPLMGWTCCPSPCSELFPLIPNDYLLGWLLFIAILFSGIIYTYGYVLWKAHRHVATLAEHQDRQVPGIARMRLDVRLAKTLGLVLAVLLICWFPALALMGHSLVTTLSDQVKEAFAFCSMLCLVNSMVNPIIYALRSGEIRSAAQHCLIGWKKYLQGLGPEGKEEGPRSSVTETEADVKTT
Chain of Cannabinoid receptor 1 (P21554 whole entry, looked up): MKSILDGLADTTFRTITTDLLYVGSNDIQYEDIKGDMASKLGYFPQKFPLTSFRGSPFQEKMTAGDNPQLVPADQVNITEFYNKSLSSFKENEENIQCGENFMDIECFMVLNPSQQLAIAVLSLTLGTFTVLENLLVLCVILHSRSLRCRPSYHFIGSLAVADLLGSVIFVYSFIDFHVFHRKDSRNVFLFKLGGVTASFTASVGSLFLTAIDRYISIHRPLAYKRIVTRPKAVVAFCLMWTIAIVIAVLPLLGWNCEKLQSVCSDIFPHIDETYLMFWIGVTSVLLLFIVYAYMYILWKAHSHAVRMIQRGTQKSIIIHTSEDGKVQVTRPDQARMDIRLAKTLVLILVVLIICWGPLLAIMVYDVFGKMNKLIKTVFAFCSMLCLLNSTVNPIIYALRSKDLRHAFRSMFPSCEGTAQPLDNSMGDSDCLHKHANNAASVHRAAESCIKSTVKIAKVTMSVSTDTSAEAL
T1 sequence (P34972 whole entry): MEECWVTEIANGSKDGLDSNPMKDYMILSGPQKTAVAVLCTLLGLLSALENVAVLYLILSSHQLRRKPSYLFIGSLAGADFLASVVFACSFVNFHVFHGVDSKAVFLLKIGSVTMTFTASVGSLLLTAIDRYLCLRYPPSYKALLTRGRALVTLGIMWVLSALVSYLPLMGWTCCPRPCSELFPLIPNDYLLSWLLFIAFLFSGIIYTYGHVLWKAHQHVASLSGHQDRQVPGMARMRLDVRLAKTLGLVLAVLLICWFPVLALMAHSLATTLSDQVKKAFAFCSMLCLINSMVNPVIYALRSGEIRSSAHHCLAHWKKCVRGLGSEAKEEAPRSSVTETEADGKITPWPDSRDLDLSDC

Work on `CCC(CC)(NC(=O)c1ccc(N2CC(F)(F)C2)c(OCC2CC2)n1)C(=O)NCCF` yielded an EC50 (Cannabinoid receptor 2 [1]) of 0.027 µM, an EC50 (Cannabinoid receptor 1) greater than 10 µM and a Ki (Cannabinoid receptor 2 [2]) of 0.774 µM. The Ki (Cannabinoid receptor 2 [3]) was 0.403 µM.

Work on `CCOCCOCC(C)(C)c1cc(NC(=O)c2ccc(C3CCCC3)c(OCC3CC3)n2)on1` yielded an EC50 (Cannabinoid receptor 1) greater than 10 µM, a Ki (Cannabinoid receptor 2 [2]) of 0.264 µM and a Ki (Cannabinoid receptor 2 [3]) of 0.0117 µM.

With `CCC(CC)(NC(=O)c1ccc(N2CC(OC)C2)c(OCC2CC2)n1)C(=O)NCCF` the EC50 (Cannabinoid receptor 2 [1]) was 0.281 µM, the EC50 (Cannabinoid receptor 1) was greater than 10 µM and the Ki (Cannabinoid receptor 2 [2]) was 0.902 µM. It also gave a Ki (Cannabinoid receptor 2 [3]) of 0.421 µM and a logD [4] of 3.43.

With `COCCOCC(C)(C)c1cc(NC(=O)c2ccc(C3CCCC3)c(OCC3CC3)n2)on1` the EC50 (Cannabinoid receptor 1) was greater than 10 µM, the Ki (Cannabinoid receptor 2 [2]) was 0.294 µM and the Ki (Cannabinoid receptor 2 [3]) was 0.0127 µM.

`CC(C)(Cc1nnc(-c2ccc(F)cc2)o1)NC(=O)c1ccc(N2CC(F)(F)C2)c(OCC2CC2)n1` gave an EC50 (Cannabinoid receptor 1) greater than 10 µM, a Ki (Cannabinoid receptor 2 [2]) of 3.03 µM and a Ki (Cannabinoid receptor 2 [3]) of 1.05 µM.

`CC(C)(NC(=O)c1ccc(N2CC(F)(F)C2)c(OCC2CC2)n1)c1nnc(C2CC2)o1` gave an EC50 (Cannabinoid receptor 2 [1]) greater than 10 µM, an EC50 (Cannabinoid receptor 1) greater than 10 µM and a Ki (Cannabinoid receptor 2 [2]) greater than 10 µM. For the same compound, the Ki (Cannabinoid receptor 2 [3]) was greater than 10 µM.

For `COC1CN(c2ccc(C(=O)NC3(CC(N)=O)COC3)nc2OCC2CC2)C1`, the EC50 (Cannabinoid receptor 1) was greater than 10 µM, the Ki (Cannabinoid receptor 2 [2]) was 1.02 µM and the Ki (Cannabinoid receptor 2 [3]) was 3.11 µM. The logD [4] was 1.7.

For `CCOC(=O)C(CC)(CC)NC(=O)c1ccc(N2CC(O[11CH3])C2)c(OCC2CC2)n1`, the Drug uptake (Brain [5]) was “Not Active”, the Drug uptake (Spleen [6]) was “Not Active” and the Stability (Plasma) was “Stable”. The logD [7] was 1.94, the Drug uptake (Brain [8]) was “Not Active” and the Drug uptake (Spleen [9]) was “Active”. The Ki (Cannabinoid receptor 2 [2]) was 0.0025 µM, the Drug uptake (Spleen [10]) was “Not Active” and the remaining at 4 MBq [11] was 86%. The Drug uptake (Spleen [12]) was “Not Active”, the Drug metabolism [13] was “metabolite_detected” and the logD [4] was 1.94. The remaining at 20 min [14] was 21%, the Drug uptake (Spleen [15]) was “Not Active” and the Drug uptake (Brain [16]) was “Active”. For the same compound, the Drug uptake (Small intestine) was “Active”, the Drug uptake (Spleen [17]) was “Active” and the remaining at 5 min [18] was 51%. The Drug uptake (Spleen [19]) was “Not Active”, the Drug uptake (Spleen [20]) was “Not Active” and the remaining at 10 min [21] was 37%. For the same compound, the Drug uptake (Liver) was “Active”, the Drug uptake (Brain [22]) was “Not Active” and the remaining at 4 MBq [23] was 84%. The Drug uptake (Spleen [24]) was “Active”.

For `CC(C)(NC(=O)c1ccc(N2CC(F)(F)C2)c(OCC2CC2)n1)c1nnc(-c2cccnc2)o1`, the EC50 (Cannabinoid receptor 2 [1]) was 0.396 µM, the EC50 (Cannabinoid receptor 1) was greater than 10 µM and the Ki (Cannabinoid receptor 2 [2]) was greater than 10 µM. It also gave a Ki (Cannabinoid receptor 2 [3]) greater than 10 µM.

Compound `COC1CN(c2ccc(C(=O)NC(C)(C)Cc3nnc(-c4ccc(F)cc4)o3)nc2OCC2CC2)C1` has an EC50 (Cannabinoid receptor 2 [1]) of 1.81 µM, an EC50 (Cannabinoid receptor 1) greater than 10 µM and a Ki (Cannabinoid receptor 2 [2]) of 0.466 µM. The Ki (Cannabinoid receptor 2 [3]) was 0.504 µM.

Compound `CCC(CC)(NC(=O)c1ccc(N2CC(OC)C2)c(OCC2CC2)n1)C(=O)NCCCF` has an EC50 (Cannabinoid receptor 1) greater than 10 µM, a Ki (Cannabinoid receptor 2 [2]) of 2.06 µM and a Ki (Cannabinoid receptor 2 [3]) of 5.26 µM. For the same compound, the logD [4] was 3.67.
